Results taken from ChEMBL document CHEMBL1133544, “Formaldehyde-induced alkylation of a 2'-aminoglucose rebeccamycin derivative to both A.T and G.C base pairs in DNA” (J Med Chem, 2000).
Several values for one entry are separate records, joined by “and”; a condition that tells them apart may be missing. Identical values can stand only once.

Experiments:
[1] = Delta Tm value ( Tmdrug-DNA )-TmDNA ) was obtained for the covalently cross-linked compound in the presence of formaldehyde using twice of poly(dA-dT) at 0.05 M; assay type: ADME
Method in brief: (§1)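 The preformed drug–nucleic acid complex, at the stated drug/DNA ratio, was treated with HCHO before melting. Melting was done in BPE buffer pH 7.0 with 20 μM nucleotide, monitored at 260 nm, heating 20–100 °C at 1 °C/min. Tm is the hyperchromic transition midpoint, and ΔTm is taken relative to free nucleic acid. Each drug concentration was run in duplicate.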

[2] = system: poly(dA-dC)·poly(dG-dT) (synthetic); assay: Delta Tm value ( Tmdrug-DNA )-TmDNA ) was obtained for the covalently cross-linked compound in the absence of formaldehyde using poly(dA-dC).poly(dG-dT); conditions: in vitro
[3] = Delta Tm value (Tm(drug-DNA)-Tm(DNA)) was determined for the covalently cross-linked compound in the presence of formaldehyde using calf thymus DNA at 0.05 M; assay type: ADME; conditions: cattle; method in brief: as §1
[4] = Delta Tm value (Tm(drug-DNA)-Tm(DNA)) was obtained for the covalently cross-linked compound in the absence of formaldehyde using twice of poly(dI-dC); assay type: ADME
Method in brief: (§2)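 Drug added to nucleic acid at the stated drug/DNA ratio with no HCHO, in BPE buffer pH 7.0 (6 mM Na2HPO4, 2 mM NaH2PO4, 1 mM EDTA). DNA or polynucleotide at 20 μM nucleotide. Absorbance read at 260 nm while heating 20–100 °C at 1 °C/min. Tm taken as the midpoint of the hyperchromic transition; ΔTm = Tm(drug–DNA) − Tm(DNA). Duplicate determinations at each drug concentration.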

[5] = Delta Tm value ( Tmdrug-DNA )-TmDNA ) was obtained for the covalently cross-linked compound in the presence of formaldehyde using poly(dA-dC).poly(dG-dT) at 0.25 M; assay type: ADME; method in brief: as §1
[6] = species on record: Bos taurus; assay: Delta Tm value ( Tmdrug-DNA )-TmDNA ) was obtained for the covalently cross-linked compound in the absence of formaldehyde using calf thymus DNA at 1 M; assay type: ADME; conditions: cattle; method in brief: as §2
[7] = system: [poly(dA-dT)]2 (synthetic); assay: Delta Tm value ( Tmdrug-DNA )-TmDNA ) was obtained for the covalently cross-linked compound in the absence of formaldehyde using twice of poly(dA-dT); conditions: in vivo
[8] = Delta Tm value ( Tmdrug-DNA )-TmDNA ) was obtained for the covalently cross-linked compound in the presence of formaldehyde using poly(dA-dC).poly(dG-dT) at 0.05 M; assay type: ADME; method in brief: as §1
[9] = species on record: Bos taurus; assay: Delta Tm value ( Tmdrug-DNA )-TmDNA ) was obtained for the covalently cross-linked compound in the absence of formaldehyde using calf thymus DNA at 0.1 M; assay type: ADME; conditions: cattle; method in brief: as §2
[10] = Delta Tm value ( Tmdrug-DNA )-TmDNA ) was obtained for the covalently cross-linked compound in the presence of formaldehyde using twice of poly(dA-dT); assay type: ADME; method in brief: as §1
[11] = Delta Tm value (Tm(drug-DNA)-Tm(DNA)) was obtained for the covalently cross-linked compound in the absence of formaldehyde using twice of poly(dI-dC) at 0.25 M; assay type: ADME; method in brief: as §2
[12] = Delta Tm value ( Tmdrug-DNA )-TmDNA ) was obtained for the covalently cross-linked compound in the presence of formaldehyde using poly(dA-dC).poly(dG-dT) at 0.1 M; assay type: ADME; method in brief: as §1
[13] = Delta Tm value ( Tmdrug-DNA )-TmDNA ) was obtained for the covalently cross-linked compound in the absence of formaldehyde using calf thymus DNA.; assay type: ADME; conditions: cattle; method in brief: as §2
[14] = species on record: Bos taurus; assay: Delta Tm value ( Tmdrug-DNA )-TmDNA ) was obtained for the covalently cross-linked compound in the presence of formaldehyde using calf thymus DNA at 0.5 M; assay type: ADME; conditions: cattle; method in brief: as §1
[15] = system: poly(dA-dC)·poly(dG-dT) (synthetic); assay: Delta Tm value ( Tmdrug-DNA )-TmDNA ) was obtained for the covalently cross-linked compound in the absence of formaldehyde using poly(dA-dC).poly(dG-dT) at 0.05 M; conditions: in vitro
[16] = system: poly(dA-dC)·poly(dG-dT) (synthetic); assay: Delta Tm value ( Tmdrug-DNA )-TmDNA ) was obtained for the covalently cross-linked compound in the presence of formaldehyde using poly(dA-dC).poly(dG-dT); conditions: in vitro
[17] = species on record: Bos taurus; assay: Delta Tm value ( Tmdrug-DNA )-TmDNA ) was obtained for the covalently cross-linked compound in the absence of formaldehyde using calf thymus DNA at 0.25 M; assay type: ADME; conditions: cattle; method in brief: as §2
[18] = species on record: Bos taurus; assay: Delta Tm value ( Tmdrug-DNA )-TmDNA ) was obtained for the covalently cross-linked compound in the presence of formaldehyde using calf thymus DNA at 0.25 M; assay type: ADME; conditions: cattle; method in brief: as §1
[19] = system: [poly(dA-dT)]2 (synthetic); assay: Delta Tm value ( Tmdrug-DNA )-TmDNA ) was obtained for the covalently cross-linked compound in the absence of formaldehyde using twice of poly(dA-dT) at 0.1 M; conditions: in vivo
[20] = Delta Tm value (Tm(drug-DNA)-Tm(DNA)) was obtained for the covalently cross-linked compound in the absence of formaldehyde using twice of poly(dI-dC) at 0.05 M; assay type: ADME; method in brief: as §2
[21] = species on record: Bos taurus; assay: Delta Tm value ( Tmdrug-DNA )-TmDNA ) was obtained for the covalently cross-linked compound in the absence of formaldehyde using calf thymus DNA at 0.5 M; assay type: ADME; conditions: cattle; method in brief: as §2
[22] = Delta Tm value ( Tmdrug-DNA )-TmDNA ) was obtained for the covalently cross-linked compound in the presence of formaldehyde using twice of poly(dA-dT) at 0.25 M; assay type: ADME; method in brief: as §1
[23] = species on record: Bos taurus; assay: Delta Tm value ( Tmdrug-DNA )-TmDNA ) was obtained for the covalently cross-linked compound in the presence of formaldehyde using calf thymus DNA.; assay type: ADME; conditions: cattle; method in brief: as §1
[24] = system: poly(dA-dC)·poly(dG-dT) (synthetic); assay: Delta Tm value ( Tmdrug-DNA )-TmDNA ) was obtained for the covalently cross-linked compound in the absence of formaldehyde using poly(dA-dC).poly(dG-dT) at 0.25 M; conditions: in vitro
[25] = species on record: Bos taurus; assay: Delta Tm value ( Tmdrug-DNA )-TmDNA ) was obtained for the covalently cross-linked compound in the presence of formaldehyde using calf thymus DNA at 0.1 M; assay type: ADME; conditions: cattle; method in brief: as §1
[26] = Delta Tm value ( Tmdrug-DNA )-TmDNA ) was obtained for the covalently cross-linked compound in the presence of formaldehyde using twice of poly(dA-dT) at 0.5 M; assay type: ADME; method in brief: as §1
[27] = system: [poly(dA-dT)]2 (synthetic); assay: Delta Tm value ( Tmdrug-DNA )-TmDNA ) was obtained for the covalently cross-linked compound in the absence of formaldehyde using twice of poly(dA-dT) at 0.05 M; conditions: in vivo
[28] = Delta Tm value ( Tmdrug-DNA )-TmDNA ) was obtained for the covalently cross-linked compound in the presence of formaldehyde using twice of poly(dA-dT) at 0.1 M; assay type: ADME; method in brief: as §1
[29] = Delta Tm value ( Tmdrug-DNA )-TmDNA ) was obtained for the covalently cross-linked compound in the presence of formaldehyde using twice of poly(dI-dC) at 0.05 M; assay type: ADME; method in brief: as §1
[30] = species on record: Bos taurus; assay: Delta Tm value ( Tmdrug-DNA )-TmDNA ) was obtained for the covalently cross-linked compound in the absence of formaldehyde using calf thymus DNA at 0.05 M; assay type: ADME; conditions: cattle; method in brief: as §2
[31] = system: [poly(dA-dT)]2 (synthetic); assay: Delta Tm value ( Tmdrug-DNA )-TmDNA ) was obtained for the covalently cross-linked compound in the absence of formaldehyde using twice of poly(dA-dT) at 0.25 M; conditions: in vivo
[32] = system: poly(dA-dC)·poly(dG-dT) (synthetic); assay: Delta Tm value ( Tmdrug-DNA )-TmDNA ) was obtained for the covalently cross-linked compound in the absence of formaldehyde using poly(dA-dC).poly(dG-dT) at 0.1 M; conditions: in vitro
[33] = species on record: Bos taurus; assay: Delta Tm value ( Tmdrug-DNA )-TmDNA ) was obtained for the covalently cross-linked compound in the presence of formaldehyde using calf thymus DNA at 1 M; assay type: ADME; conditions: cattle; method in brief: as §1
[34] = Delta Tm value (Tm(drug-DNA)-Tm(DNA)) was determined for the covalently cross-linked compound in the presence of formaldehyde using twice of poly(dI-dC) at 0.25 M; assay type: ADME; method in brief: as §1

Q: What does the source list for `COC1C(CO)OC(n2c3ccccc3c3c4c(c5c6ccccc6[nH]c5c32)C(=O)N(N)C4=O)C(N)C1O` (centres undefined)?
A: Delta Tm [1]: 5.9 °C; Delta Tm [2]: 0 °C; Delta Tm [3]: 6 °C; Delta Tm [4]: 0 °C and -1 °C; Delta Tm [5]: 21.2 °C; Delta Tm [6]: 6.7 °C; Delta Tm [7]: 0 °C; Delta Tm [8]: 6.7 °C; Delta Tm [9]: 4 °C; Delta Tm [10]: 0 °C; Delta Tm [11]: 8.9 °C; Delta Tm [12]: 12.4 °C; Delta Tm [13]: 0 °C; Delta Tm [14]: 26.2 °C; Delta Tm [15]: 1 °C; Delta Tm [16]: -2 °C; Delta Tm [17]: 6.7 °C; Delta Tm [18]: 22.3 °C; Delta Tm [19]: 3 °C; Delta Tm [20]: 2 °C; Delta Tm [21]: 6.5 °C; Delta Tm [22]: 31 °C; Delta Tm [23]: 0 °C; Delta Tm [24]: 2.9 °C; Delta Tm [25]: 11.9 °C; Delta Tm [26]: 50.8 °C; Delta Tm [27]: 2 °C; Delta Tm [28]: 11.9 °C; Delta Tm [29]: 3.1 °C; Delta Tm [30]: 2 °C; Delta Tm [31]: 4.8 °C; Delta Tm [32]: 1.8 °C; Delta Tm [33]: 28.7 °C; Delta Tm [34]: 10 °C
